Measured values from ChEMBL document CHEMBL5252537, “Usnic Acid Benzylidene Analogues as Potent Mechanistic Target of Rapamycin Inhibitors for the Control of Breast Malignancies” (J Nat Prod, 2017).
Calls of active or inactive are those of the source. No cut-off for these calls is given here.

How the values were obtained:
BT-474 = experiment: Antiproliferative activity against human BT-474 cells incubated for 72 hrs by MTT assay; type: functional, cell-based; conditions: BT-474, 72 h
Method in brief: (§1)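 Cells seeded at 5 × 10^3/well and allowed to attach overnight, then washed with PBS. Compound diluted from 10 mM DMSO stock into medium (100 ng/mL HGF added for c-Met-expressing cells), in triplicate, 72 h at 37 °C. MTT added for 4 h, formazan dissolved in DMSO, absorbance read at 570 nm. Cell numbers taken from a standard curve; IC50 calculated.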

[1] = Toxicity in athymic nude mouse xenografted with human MCF7 cells at 10 mg/kg, ip measured after 75 days post inoculation; conditions: in vivo, 1800 h
[2] = biological target: Serine/threonine-protein kinase mTOR (Homo sapiens) (UniProt P42345); experiment: Inhibition of mTOR in human […] cells assessed as reduction in p-S6K level at 0.25 to 0.5 uM by Western blot analysis; type: cell-based; conditions: MCF7, dose 0.25-0.5 µM
Method in brief: (§2)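 Cells seeded at 5 × 10^5 per 100 mm dish and allowed to attach overnight. Treated with compound or DMSO for 72 h (HGF 100 ng/mL added for MDA-MB-231). Lysed in RIPA buffer with protease inhibitors. 30 μg protein run on SDS-PAGE, transferred to PVDF, blocked in 5% BSA/TBST. Primary antibodies overnight at 4 °C, HRP secondary antibodies, chemiluminescent detection.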

MDA-MB-468 [3] = experiment: Antiproliferative activity against human MDA-MB-468 cells incubated for 72 hrs by MTT assay; type: functional, cell-based; conditions: MDA-MB-468, 72 h; method in brief: as §1
MCF7 [4] = experiment: Inhibition of colony formation in human MCF7 cells assessed as reduction in colony diameter at 0.6 uM incubated for 8 days by inverted phase contrast microscopic analysis (reference value: 50 micrometer); type: functional; conditions: time 8 day
Method in brief: (§3)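 Soft agar assay: 5 × 10^3 MCF-7 cells per well in a cell/agar matrix layered over a base agar layer. Overlaid with 10% serum medium containing 0.2 or 0.6 μM compound, or DMSO. Colonies photographed under inverted phase-contrast microscopy after 8 days. Matrix then solubilized, MTT added (4 h, 37 °C), detergent added, A570 read. Growth normalized to DMSO.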

SK-BR-3 = experiment: Induction of autophagy in human SK-BR-3 cells assessed as autophagic vacuoles by microscopic analysis; type: functional, cell-based
Method in brief: (§4)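 Cells of each line treated with compound and examined by light microscopy for autophagic vacuoles, compared with control cells.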

[5] = Toxicity in athymic nude mouse xenografted with human MDA-MB-231/GFP cells at 10 mg/kg, ip measured after 34 days post inoculation; conditions: in vivo, 816 h
MDA-MB-231 [6] = experiment: Antiproliferative activity against human MDA-MB-231 cells incubated for 72 hrs by MTT assay; type: functional, cell-based; conditions: MDA-MB-231, 72 h; method in brief: as §1
MCF7 [7] = experiment: Inhibition of colony formation in human MCF7 cells at 0.6 uM incubated for 8 days by inverted phase contrast microscopic analysis; type: functional; conditions: MCF7, 192 h, time 8 day; method in brief: as §3
MDA-MB-231 [8] = experiment: Induction of autophagy in human MDA-MB-231 cells assessed as increase in LC3 level at 0.4 to 0.8 uM by Western blotting analysis; type: functional, cell-based; conditions: dose 0.4-0.8 µM; method in brief: as §2
[9] = biological target: Serine/threonine-protein kinase mTOR (Homo sapiens) (UniProt P42345); experiment: In vivo inhibition of mTOR in human MDA-MB-231/GFP cells xenografted in athymic nude mouse assessed as downregulation of phosphorylated 4E-BP1 level at 10 mg/kg, ip
MDA-MB-468 [10] = experiment: Induction of autophagy in human MDA-MB-468 cells assessed as autophagic vacuoles by microscopic analysis; type: functional, cell-based; method in brief: as §4
mTORC2 (Homo sapiens) [11] = biological target: T1, mTORC2 (Homo sapiens) (UniProt P42345+Q6R327+Q9BVC4+Q9BPZ7); experiment: Inhibition of mTORC2 in human MDA-MB-231 cells assessed as reduction in Akt phosphorylation at Ser473 residue at 0.25 to 0.5 uM by Western blot analysis; type: cell-based; conditions: dose 0.25-0.5 µM; method in brief: as §2
MDA-MB-231 [12] = experiment: Induction of autophagy in human MDA-MB-231 cells assessed as increase in beclin-1 level at 0.4 to 0.8 uM by Western blotting analysis; type: functional, cell-based; conditions: dose 0.4-0.8 µM; method in brief: as §2
[13] = Toxicity in athymic nude mouse xenografted with human MDA-MB-231/GFP cells assessed as reduction in body weight at 10 mg/kg, ip measured after 34 days post inoculation; conditions: in vivo, 816 h
[14] = biological target: Serine/threonine-protein kinase mTOR (Homo sapiens) (UniProt P42345); experiment: In vivo inhibition of mTOR in human MCF7 cells xenografted in athymic nude mouse assessed as downregulation of phosphorylated S6K level at 10 mg/kg, ip
mTORC2 (Homo sapiens) [15] = biological target: T1, mTORC2 (Homo sapiens); experiment: Inhibition of mTORC2 in human MCF7 cells assessed as reduction in Akt phosphorylation at Ser473 residue at 0.25 to 0.5 uM by Western blot analysis; type: cell-based; conditions: dose 0.25-0.5 µM; method in brief: as §2

CC(=O)C1=C(O)C=C2Oc3c(C(=O)/C=C/c4ccc(OC(F)(F)F)cc4)c(O)c(C)c(O)c3[C@]2(C)C1=O
IC50 (BT-474): 390 nM | Activity [1]: Non-Toxic | inhibition [2]: Active | IC50 (MDA-MB-468 [3]): 350 nM | Activity (MCF7 [4]): 122 um | Activity (SK-BR-3): Active | Activity [5]: Non-Toxic | IC50 (MDA-MB-231 [6]): 320 nM | inhibition at 0.6 µM (MCF7 [7]): 75.3% | Activity (MDA-MB-231 [8]): Active | inhibition [9]: Active | Activity (MDA-MB-468 [10]): Active | inhibition (mTORC2 (Homo sapiens) [11]): Active | Activity (MDA-MB-231 [12]): Active | Activity [13]: Non-Toxic | inhibition [14]: Active | inhibition (mTORC2 (Homo sapiens) [15]): Active
